In ChEMBL document CHEMBL3425450, “Neuroactive Steroids. 1. Positive Allosteric Modulators of the (γ-Aminobutyric Acid)A Receptor: Structure-Activity Relationships of Heterocyclic Substitution at C-21” (J Med Chem, 2015):
Converted amounts (≈) assume the structure as drawn.

Experiments:
[1] = Retention time of the compound by LC-MS analysis; type: physicochemical
Summary of the method: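 Eluents were water and acetonitrile, each with TFA, run as a 5 to 95% acetonitrile gradient over 1.5 min at 1.5 mL/min. Capillary voltage was 3.5 kV and fragmentor voltage 50 V.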

[2] = molecular target: GABA-A receptor; agonist GABA site; assay: Positive allosteric modulation of recombinant alpha4beta3delta GABAA receptor (unknown origin) expressed in CHO cells assessed as potentiation of GABA-induced channel current treated for 30 s prior to GABA stimulation for 2s by manual patch assay; type: cell-based, Homo sapiens
[3] = molecular target: GABA-A receptor; anion channel; assay: Displacement of [3H]TBPS from GABAA receptor in Sprague-Dawley rat brain cortical membrane after 90 mins by liquid scintillation spectrometry
[4] = molecular target: GABA-A receptor; agonist GABA site; assay: Positive allosteric modulation of recombinant alpha1beta2gamma2 GABAA receptor (unknown origin) expressed in LTK cells assessed as potentiation of GABA-induced channel current treated for 30 s prior to GABA stimulation for 2s by Q-patch assay; type: cell-based, Homo sapiens
[5] = Clearance in rat liver microsomes at 10 uM after 60 mins by HPLC-MS/MS analysis; type: ADME
[6] = Clearance in human liver microsomes at 10 uM after 60 mins by HPLC-MS/MS analysis; type: ADME
[7] = Lipophilicity, log D of the compound at 20 uM at pH 7.4 by HPLC-MS/MS analysis; type: physicochemical; settings: buffer
[8] = Aqueous solubility of the compound at pH 7.4 by HPLC-MS/MS analysis; type: physicochemical; settings: buffer
[9] = Clearance in mouse liver microsomes at 10 uM after 60 mins by HPLC-MS/MS analysis; type: ADME
[10] = Clearance in Sprague-Dawley rat at 5 mg/kg, iv and 20 mg/kg, po by LC-MS/MS analysis; type: ADME, organism-based; settings: in vivo
Summary of the method: (§1)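 Rats were dosed i.v. at 5 mpk and orally at 20 mpk. Clearance and oral bioavailability were calculated from mean plasma concentrations of 2 rats.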

[11] = Oral bioavailability in Sprague-Dawley rat at 20 mg/kg by LC-MS/MS analysis; type: ADME, organism-based; settings: in vivo; summary of the method: as §1
[12] = Ratio of drug level in brain to plasma in Sprague-Dawley rat at 5 mg/kg, iv after 30 mins by LC-MS/MS analysis; type: ADME, organism-based; parameters: dose 5 mg/kg, route intravenous; settings: read-out: BPR
Summary of the method: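 Brain and plasma were sampled at a single point 30 min after the i.v. 5 mpk dose. The ratio was calculated from mean concentrations of 2 rats.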

SMILES | Retention_time [1] [min] | EC50 [2] [nM] | IC50 [3] [nM] | EC50 [4] [nM] | CLhep predicted at 10 µM [5] [mL/min/kg] | CLhep predicted at 10 µM [6] [mL/min/kg] | logD at 20 µM [7] | solubility [8] [µM] | CLhep predicted at 10 µM [9] [mL/min/kg] | clearance [10] [mL/min/kg] | bioavailability [11] [%] | Kp at 0.5 h [12]
C[C@@]1(O)CC[C@H]2[C@@H](CC[C@@H]3[C@@H]2CC[C@]2(C)[C@@H](C(=O)Cn4ccnc4)CC[C@@H]32)C1 | 0.76 | > 3000 | 108 | > 3000 | – | – | – | – | – | – | – | –
CC(=O)[C@H]1CC[C@H]2[C@@H]3CC[C@H]4C[C@](C)(O)CC[C@@H]4[C@H]3CC[C@]12C | – | 553 | 74 | 355 | 52.8 | 8.33 | 5.1 | 1 (≈ 0.319 µg/mL) | 67.5 | – | – | –
C[C@@]1(O)CC[C@H]2[C@@H](CC[C@@H]3[C@@H]2CC[C@]2(C)[C@@H](C(=O)Cn4cccn4)CC[C@@H]32)C1 | 0.89 | 1150 | 149 | > 3000 | – | – | – | – | – | – | – | –
C[C@@]1(O)CC[C@H]2[C@@H](CC[C@@H]3[C@@H]2CC[C@]2(C)[C@@H](C(=O)Cn4nccn4)CC[C@@H]32)C1 | 0.889 | 1420 | 54 | 592 | – | – | – | – | – | – | – | –
C[C@@]1(O)CC[C@H]2[C@H](CC[C@@H]3[C@@H]2CC[C@]2(C)[C@@H](C(=O)Cn4cc5cnccc5n4)CC[C@@H]32)C1 | 1.06 | 1350 | 24 | > 3000 | – | – | – | – | – | – | – | –
C[C@@]1(O)CC[C@H]2[C@@H](CC[C@@H]3[C@@H]2CC[C@]2(C)[C@@H](C(=O)Cn4ncnn4)CC[C@@H]32)C1 | 0.88 | 292 | 31 | 945 | 14.3 | 1.67 | 4.5 | 0.9 (≈ 0.348 µg/mL) | 33.8 | 8.33 | 67 | 2
C[C@@]1(O)CC[C@H]2[C@H](CC[C@@H]3[C@@H]2CC[C@]2(C)[C@@H](C(=O)Cn4nccn4)CC[C@@H]32)C1 | 0.87 | 240 | 11 | 125 | 45 | 3.17 | 4.6 | 7.3 (≈ 2.81 µg/mL) | 67.5 | 38.3 | 27 | 1.8
C[C@@]1(O)CC[C@H]2[C@H](CC[C@@H]3[C@@H]2CC[C@]2(C)[C@@H](C(=O)Cn4cc5cccnc5n4)CC[C@@H]32)C1 | 0.8 | 1020 | 42 | > 3000 | – | – | – | – | – | – | – | –
CC(=O)[C@H]1CC[C@H]2[C@@H]3CC[C@H]4C[C@](C)(O)CC[C@]4(C)[C@H]3CC[C@]12C [GANAXOLONE] | – | 103 | 42 | 266 | 55.7 | 6.5 | 5.3 | 0.7 (≈ 0.233 µg/mL) | 67.5 | 51.7 | 10 | 4
C[C@@]1(O)CC[C@H]2[C@H](CC[C@@H]3[C@@H]2CC[C@]2(C)[C@@H](C(=O)Cn4ccnn4)CC[C@@H]32)C1 | 0.84 | 1830 | 27 | 1840 | – | – | – | – | – | – | – | –
C[C@@]1(O)CC[C@H]2[C@H](CC[C@@H]3[C@@H]2CC[C@]2(C)[C@@H](C(=O)Cn4cccn4)CC[C@@H]32)C1 | 0.88 | 1460 | 32 | 945 | – | – | – | – | – | – | – | –
C[C@@]1(O)CC[C@H]2[C@@H](CC[C@@H]3[C@@H]2CC[C@]2(C)[C@@H](C(=O)Cn4cnnn4)CC[C@@H]32)C1 | 0.86 | 2140 | 214 | > 3000 | – | – | – | – | – | – | – | –
C[C@@]1(O)CC[C@H]2[C@H](CC[C@@H]3[C@@H]2CC[C@]2(C)[C@@H](C(=O)Cn4cncn4)CC[C@@H]32)C1 | 0.829 | > 3000 | 140 | > 3000 | – | – | – | – | – | – | – | –
C[C@@]1(O)CC[C@H]2[C@H](CC[C@@H]3[C@@H]2CC[C@]2(C)[C@@H](C(=O)Cn4ncc5cnccc54)CC[C@@H]32)C1 | 0.75 | 1400 | 33 | > 3000 | – | – | – | – | – | – | – | –
C[C@@]1(O)CC[C@H]2[C@H](CC[C@@H]3[C@@H]2CC[C@]2(C)[C@@H](C(=O)Cn4ncc5ccccc54)CC[C@@H]32)C1 | 0.95 | 508 | 15 | 1530 | – | – | – | – | – | – | – | –
C[C@@]1(O)CC[C@H]2[C@@H](CC[C@@H]3[C@@H]2CC[C@]2(C)[C@@H](C(=O)Cn4cncn4)CC[C@@H]32)C1 | 0.84 | 781 | 174 | > 3000 | – | – | – | – | – | – | – | –
C[C@@]1(O)CC[C@H]2[C@H](CC[C@@H]3[C@@H]2CC[C@]2(C)[C@@H](C(=O)Cn4ncnn4)CC[C@@H]32)C1 | 0.87 | 345 | 6 | 1150 | 39.3 | 5.5 | 4.5 | 2.5 (≈ 0.966 µg/mL) | 67.5 | 18.3 | 41 | 2.3
C[C@@]1(O)CC[C@H]2[C@H](CC[C@@H]3[C@@H]2CC[C@]2(C)[C@@H](C(=O)Cn4ncc5c4CCCC5)CC[C@@H]32)C1 | 0.94 | > 3000 | 50 | 1490 | – | – | – | – | – | – | – | –
C[C@@]1(O)CC[C@H]2[C@H](CC[C@@H]3[C@@H]2CC[C@]2(C)[C@@H](C(=O)Cn4cc5c(n4)CCCC5)CC[C@@H]32)C1 | 0.93 | 178 | 24 | 724 | 55.7 | 10.8 | 5.7 | 0.3 (≈ 0.132 µg/mL) | 67.5 | – | – | –
C[C@@]1(O)CC[C@H]2[C@H](CC[C@@H]3[C@@H]2CC[C@]2(C)[C@@H](C(=O)Cn4cnnn4)CC[C@@H]32)C1 | 0.84 | 394 | 69 | 2200 | – | – | – | – | – | – | – | –
C[C@@]1(O)CC[C@H]2[C@H](CC[C@@H]3[C@@H]2CC[C@]2(C)[C@@H](C(=O)Cn4ccnc4)CC[C@@H]32)C1 | 0.76 | 3130 | 21 | > 3000 | – | – | – | – | – | – | – | –
C[C@@]1(O)CC[C@H]2[C@H](CC[C@@H]3[C@@H]2CC[C@]2(C)[C@@H](C(=O)CN4CCCC4)CC[C@@H]32)C1 | 0.745 | – | 1290 | – | – | – | – | – | – | – | – | –
C[C@@]1(O)CC[C@H]2[C@H](CC[C@@H]3[C@@H]2CC[C@]2(C)[C@@H](C(=O)Cn4ncc5ncccc54)CC[C@@H]32)C1 | 0.85 | > 3000 | 25 | 2510 | – | – | – | – | – | – | – | –
CC(=O)[C@H]1CC[C@H]2[C@@H]3CC[C@@H]4C[C@](C)(O)CC[C@@H]4[C@H]3CC[C@]12C | – | 119 | 55 | 371 | – | – | – | – | – | – | – | –
C[C@@]1(O)CC[C@H]2[C@@H](CC[C@@H]3[C@@H]2CC[C@]2(C)[C@@H](C(=O)CN4CCCC4)CC[C@@H]32)C1 | 0.77 | – | 2890 | – | – | – | – | – | – | – | – | –
C[C@@]1(O)CC[C@H]2[C@@H](CC[C@@H]3[C@@H]2CC[C@]2(C)[C@@H](C(=O)Cn4ccnn4)CC[C@@H]32)C1 | 0.85 | 1320 | 102 | 2740 | – | – | – | – | – | – | – | –
CC(=O)[C@H]1CC[C@H]2[C@@H]3CC[C@H]4C[C@H](O)CC[C@]4(C)[C@H]3CC[C@]12C [BREXANOLONE] | – | 75.5 | 22 | 237 | 55.7 | 8.33 | 4.9 | 3.3 (≈ 1.05 µg/mL) | 67.5 | 80 | 2.3 | 1.8
C[C@@]1(O)CC[C@H]2[C@H](CC[C@@H]3[C@@H]2CC[C@]2(C)[C@@H](C(=O)Cn4ncc5cccnc54)CC[C@@H]32)C1 | 0.9 | 1870 | 16 | 1750 | – | – | – | – | – | – | – | –
C[C@@]1(O)CC[C@H]2[C@H](CC[C@@H]3[C@@H]2CC[C@]2(C)[C@@H](C(=O)Cn4ncc5ccncc54)CC[C@@H]32)C1 | 0.8 | > 3000 | 17 | > 3000 | – | – | – | – | – | – | – | –
C[C@@]1(O)CC[C@H]2[C@H](CC[C@@H]3[C@@H]2CC[C@]2(C)[C@@H](C(=O)Cn4cc5ccccc5n4)CC[C@@H]32)C1 | 0.92 | 2520 | 11 | 1900 | – | – | – | – | – | – | – | –
